Screening data from PubChem.
Runt-CBFb FRET: blocks binding of human RUNX1 Runt domain to CBFb | 220,000 tested, 0.46% active | inhibition, % at 20 µM | Q01196+Q13951 | AID 1496 | Cerulean-Runt/Venus-CBFb FRET ratio 530/480, 1 h;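 active = inhibition over about 50% at 20 µM in the single-dose screen, limit read from the data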;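 also: 0% = DMSO wells and 100% = excess unlabeled CBFb competitor control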
Target sequence (Q01196 whole entry, looked up, the tested form may be a part): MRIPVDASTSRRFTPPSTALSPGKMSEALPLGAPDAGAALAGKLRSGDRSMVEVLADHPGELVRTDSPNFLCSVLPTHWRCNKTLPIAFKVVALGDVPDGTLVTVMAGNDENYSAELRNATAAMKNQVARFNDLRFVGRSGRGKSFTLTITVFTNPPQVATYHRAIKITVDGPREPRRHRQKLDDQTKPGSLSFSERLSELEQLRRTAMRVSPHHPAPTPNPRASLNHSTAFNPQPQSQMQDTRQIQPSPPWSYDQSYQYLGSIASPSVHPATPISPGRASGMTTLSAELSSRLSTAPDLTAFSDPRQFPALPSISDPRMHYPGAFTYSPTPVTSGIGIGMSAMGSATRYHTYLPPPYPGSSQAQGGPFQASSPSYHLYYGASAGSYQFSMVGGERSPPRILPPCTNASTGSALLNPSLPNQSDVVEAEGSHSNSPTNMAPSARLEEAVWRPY
Target sequence (Q13951 whole entry, looked up, the tested form may be a part): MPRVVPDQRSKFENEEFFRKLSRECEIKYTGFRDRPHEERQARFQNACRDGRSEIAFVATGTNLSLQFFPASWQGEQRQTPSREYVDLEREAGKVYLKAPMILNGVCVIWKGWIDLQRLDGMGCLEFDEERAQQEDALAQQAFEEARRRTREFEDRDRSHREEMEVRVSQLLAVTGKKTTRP
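Assay system: Cerulean-Runt domain / Medium: Tris 50 mM pH 7.5, KCl, K2SO4, 0.01% BSA / Timing: protein complex preformed 1 h, compound exposure 1 h, room temperature, dark / Measured by: FRET, excitation 422 nm, emission at 530 and 480 nm / Evaluation: loss of energy transfer signal / Control set: 5 µM unlabeled CBFb as full-inhibition high control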
Hck-Nef inh: blocks Nef-activated human Hck kinase | P08631 | 220,000 tested, 0.68% active | inhibition, % at 20 µM | AID 463187 | Recombinant Hck-YEEI plus Nef, Z-Lyte FRET kinase assay;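 active = Hck-Nef kinase inhibition above about 50%, limit read from the data; inactive = inhibition below that limit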;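 also: 0% = DMSO with Hck plus Nef and 100% = Hck alone without Nef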
Runt-SMMHC FRET: inhibitors of human RUNX1 Runt domain binding to CBFb-SMMHC; Cerulean-Runt/Venus-CBFb-SMMHC FRET ratio 530/480, 1 h; Q01196+Q13951; 220,000 tested, 0.74% active; inhibition, % at 20 µM; AID 1434;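 active = mean inhibition across duplicate retests at 20 µM reaching about 50%, limit read from the data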;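 also: 0% = DMSO wells and 100% = wells with excess untagged CBFb-SMMHC; inhibitors lower the FRET ratio by blocking Runt binding to CBFb-SMMHC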
p97 ATPase inh: blocks human p97 ATPase activity; recombinant p97 ATPase, Kinase-Glo ATP luminescence, 3 h; inhibition, % at 8 µM; 220,000 tested, 0.42% active; AID 1481; in the data active = inhibition above about 15%;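 also: 0% = DMSO vehicle and 100% = wells lacking enzyme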
RanGTP-Imp inh: inhibitors of RanGTP-importin-beta interaction, primary screen, biochemical, FRET, CFP-Ran, YFP-importin-beta, homogeneous | cell-free CFP-Ran/YFP-importin-beta FRET ratio | 300,000 tested, 1.1% active | inhibition, % (concentration not given with the values);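 active = more than half of the replicate wells show a fall in the fluorescence ratio signal beyond about 16%, limit read from the data, passing the limit was not always enough; inconclusive = exactly half of the replicate wells pass the set limit; inactive = fewer than half of replicates pass the limit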;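 also: 0% = DMSO wells and 100% = Ran loaded with GDP instead of GTP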
Tb hexokinase: T. brucei hexokinase 1 inhibition; recombinant TbHK1, G6PDH-coupled NADH A340; inhibition, % at 10 µM; 220,000 tested, 0.11% active;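 active = inhibition of 50% or more in the single-dose primary screen; inactive = inhibition below 50%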
Starred values were filed as active, the others as inactive; ? = inconclusive; / = no result shown. Rows were chosen to be rich in hits. Some 2.1% of all compounds tested hit in one or more screens of this group.

SMILES	Runt-CBFb FRET	Hck-Nef inh	Runt-SMMHC FRET	p97 ATPase inh	RanGTP-Imp inh	Tb hexokinase
N#Cc1cc2c(=O)n3ccccc3nc2n(Cc2cccnc2)c1=N	/	2	/	6	/	-9
Cc1ccc(C(=O)NC(=S)NNS(=O)(=O)c2ccc(C)cc2)cc1	8	2	10	-4	-2	17
COc1cc2c(cc1NC(=O)COC(=O)/C=C/c1ccc([N+](=O)[O-])cc1)oc1ccccc12	-1	28	-3	15*	-3	-10
C/C(=N\NC(=O)c1ccccc1)C1C2C=CC(C2)C1(C)C (configuration not stated)	/	/	/	/	-1	/
CCc1nnc(NS(=O)(=O)c2ccc(NCc3cc(Cl)cc(Cl)c3O)cc2)s1	/	/	/	/	-5	/
O=Cc1cccc2ccc3cccc(C(=O)O)c3c12	/	/	/	/	2	/
Cc1cccn2c(=O)c(/C=C(\C#N)C(=O)NCc3ccco3)c(N3CCCC(C)C3)nc12 (configuration not stated)	98*	3	/	2	3	-11
N#CC1=C(N)SC(N)=C(C#N)C1CCC1CCCCC1	22	4	35	-8	51*	3
COc1ccccc1C(=O)Nc1ccc(-c2nnc(SCC(=O)O)n2C)cc1	2	2	-5	4	20*	-6
CCOC(=O)c1sc(Nc2ccccc2)nc1C	-4	0	-1	-3	-1	-25
COc1ccccc1C(=O)Nc1cc(Cl)ccc1O	1	-2	-4	15*	3	-3
O=C(CN1CCN(Cc2cccc(Cl)c2)C1=O)NCc1cccs1	2	-30	1	-1	4	5
Cn1c(C(=O)NCC2CCCO2)cc2c(=O)n(C)c3ccccc3c21 (configuration not stated)	0	1	-2	1	-2	-8
CC(C)CC(=O)Nc1cccc(-c2cn3ccsc3n2)c1	2	5	3	1	-2	-1
COc1ccc(-c2coc3cc(O)cc(O)c3c2=O)cc1	-4	2	-2	4	?	-14
COc1ccccc1CNC(=O)CSc1nc2ccccc2c(=O)n1CCCN1CCOCC1	-2	7	-2	-1	-2	-1
COc1ccccc1N(CC(=O)NC1CCCCC1)C(=O)CCC(=O)Nc1nccs1	/	/	/	/	-4	/
O=C(CCS(=O)(=O)c1ccccc1)Nc1cccc(-c2nc3ccccc3s2)c1	-2	-1	3	-8	4	-1
Cc1ccc(S(=O)(=O)Nc2ccc(-n3c(C)nc4ccccc4c3=O)cc2)cc1	/	/	/	/	2	/
Cc1nc2c(cc1N)nc(C)n2Cc1ccccc1	/	/	/	/	2	/
Cc1ccccc1-n1c(=O)cc(N2CCc3ccccc3C2)[nH]c1=O	37	-3	76*	1	53*	-2
Cc1cc(C)cc(C(=O)NC(CC(N)=O)c2ccc(NC3CCCC3)c([N+](=O)[O-])c2)c1 (configuration not stated)	/	/	/	/	-1	/
CCN1CCN(C(=O)CCc2nnc3ccc(N4CCC5(CC4)OCCO5)nn23)CC1	/	/	/	/	2	/
COc1cc(/C=C2\SC(N)=NC2=O)ccc1OCC(=O)Nc1ccc(C)cc1	-8	93*	-30	4	-4	2
CC1CC(C)CN(C(=O)c2ccc(S(=O)(=O)N3CC(C)CC(C)C3)cc2)C1 (configuration not stated)	/	/	/	/	5	/
CN1CC=C2C(C#N)=C(N)C(C#N)(C#N)C(Cc3ccccc3)C2C1 (configuration not stated)	110*	13	78*	1	100*	-4
CCOC(=O)c1c(N)sc2c1CCN(CCc1ccccc1)C2	/	/	/	/	72*	/
CCOCCCNC(=O)c1c(N)n(-c2ccc(S(N)(=O)=O)cc2)c2nc3ccccc3nc12	35	6	58*	-1	?	-5
